From ChEMBL document CHEMBL2424619, “Small-molecule ligands of methyl-lysine binding proteins: optimization of selectivity for L3MBTL3” (J Med Chem, 2013)
The source made the active and inactive calls. The calls are words filed in the database; no cut-off is given here.

Assays:
[1] = target: T1, Lethal(3)malignant brain tumor-like protein 3 (Homo sapiens) (UniProt Q96JM7); experiment: Binding affinity to L3MBTL3 in human G401 cells by Western blot based pulldown assay; format: cell-based; details: G-401
T1 sequence (whole entry): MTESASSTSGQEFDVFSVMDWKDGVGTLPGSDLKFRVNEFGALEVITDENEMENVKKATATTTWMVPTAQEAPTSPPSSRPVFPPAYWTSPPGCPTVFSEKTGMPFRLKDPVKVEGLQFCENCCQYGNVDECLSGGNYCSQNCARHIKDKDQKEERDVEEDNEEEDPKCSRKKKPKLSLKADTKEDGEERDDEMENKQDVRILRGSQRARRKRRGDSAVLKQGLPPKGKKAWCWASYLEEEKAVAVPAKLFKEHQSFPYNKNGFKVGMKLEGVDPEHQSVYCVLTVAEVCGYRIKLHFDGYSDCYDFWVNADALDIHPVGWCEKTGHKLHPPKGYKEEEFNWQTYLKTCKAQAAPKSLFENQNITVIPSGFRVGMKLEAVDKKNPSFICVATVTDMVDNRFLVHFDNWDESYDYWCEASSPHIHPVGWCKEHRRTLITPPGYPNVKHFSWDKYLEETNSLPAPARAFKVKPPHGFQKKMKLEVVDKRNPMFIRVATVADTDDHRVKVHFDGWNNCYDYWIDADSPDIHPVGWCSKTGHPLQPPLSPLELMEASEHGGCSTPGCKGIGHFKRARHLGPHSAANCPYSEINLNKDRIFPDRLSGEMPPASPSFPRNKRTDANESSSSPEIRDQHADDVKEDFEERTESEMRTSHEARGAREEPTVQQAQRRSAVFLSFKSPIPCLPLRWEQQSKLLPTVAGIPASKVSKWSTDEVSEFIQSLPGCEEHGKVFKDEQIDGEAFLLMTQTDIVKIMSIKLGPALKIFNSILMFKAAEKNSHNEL
In short: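 G-401 lysate made in Tris pH 8.0, 500 mM NaCl, EDTA, 1% Triton, diluted to 150 mM NaCl. […] Streptavidin beads saturated with biotinylated probe (biotin as control), rotated with lysate overnight at 4 °C, washed, eluted; SDS-PAGE and immunoblot for endogenous L3MBTL3.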

[2] = target: MBT domain-containing protein 1 (Homo sapiens, UniProt Q05BQ5); experiment: Inhibition of MBTD1 (unknown origin) after 30 mins by AlphaScreen assay
MBT domain-containing protein 1, sequence (Q05BQ5 whole entry, the tested form may be a part): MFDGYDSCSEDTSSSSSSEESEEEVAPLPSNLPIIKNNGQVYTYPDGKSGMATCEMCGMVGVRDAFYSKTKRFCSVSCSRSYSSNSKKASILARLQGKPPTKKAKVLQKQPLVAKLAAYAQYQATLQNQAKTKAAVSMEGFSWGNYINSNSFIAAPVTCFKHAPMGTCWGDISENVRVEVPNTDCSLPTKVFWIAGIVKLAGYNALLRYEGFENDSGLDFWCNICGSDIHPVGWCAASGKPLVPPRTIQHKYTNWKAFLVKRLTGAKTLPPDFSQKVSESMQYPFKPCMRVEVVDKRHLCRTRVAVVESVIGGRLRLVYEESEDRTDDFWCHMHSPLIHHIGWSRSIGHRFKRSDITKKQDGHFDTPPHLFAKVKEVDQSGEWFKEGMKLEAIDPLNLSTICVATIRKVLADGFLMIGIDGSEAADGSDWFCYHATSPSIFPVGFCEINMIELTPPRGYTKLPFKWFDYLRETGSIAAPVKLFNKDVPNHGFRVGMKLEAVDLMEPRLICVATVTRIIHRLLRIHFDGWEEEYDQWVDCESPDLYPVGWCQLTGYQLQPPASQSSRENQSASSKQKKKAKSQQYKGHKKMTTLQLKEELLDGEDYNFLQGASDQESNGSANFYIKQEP
In short: (§1)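 AlphaScreen competition with histone peptide. Compounds in 3-fold, 10-point dilutions, top 10 or 30 μM; buffer 20 mM Tris pH 8.0, 25 mM NaCl, 2 mM DTT, 0.05% Tween-20. Protein-peptide mix 30 min RT, then streptavidin donor plus nickel-chelate acceptor beads (GST acceptor beads for GST-tagged PHF23, JARID1A) 30 min RT dark. Protein-free His6-biotin peptide counterscreen.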

[3] = target: T2, Lethal(3)malignant brain tumor-like protein 4 (Homo sapiens, UniProt Q8NA19); experiment: Inhibition of L3MBTL4 (unknown origin) after 30 mins by AlphaScreen assay; in short: as §1
T2 sequence (Q8NA19 whole entry): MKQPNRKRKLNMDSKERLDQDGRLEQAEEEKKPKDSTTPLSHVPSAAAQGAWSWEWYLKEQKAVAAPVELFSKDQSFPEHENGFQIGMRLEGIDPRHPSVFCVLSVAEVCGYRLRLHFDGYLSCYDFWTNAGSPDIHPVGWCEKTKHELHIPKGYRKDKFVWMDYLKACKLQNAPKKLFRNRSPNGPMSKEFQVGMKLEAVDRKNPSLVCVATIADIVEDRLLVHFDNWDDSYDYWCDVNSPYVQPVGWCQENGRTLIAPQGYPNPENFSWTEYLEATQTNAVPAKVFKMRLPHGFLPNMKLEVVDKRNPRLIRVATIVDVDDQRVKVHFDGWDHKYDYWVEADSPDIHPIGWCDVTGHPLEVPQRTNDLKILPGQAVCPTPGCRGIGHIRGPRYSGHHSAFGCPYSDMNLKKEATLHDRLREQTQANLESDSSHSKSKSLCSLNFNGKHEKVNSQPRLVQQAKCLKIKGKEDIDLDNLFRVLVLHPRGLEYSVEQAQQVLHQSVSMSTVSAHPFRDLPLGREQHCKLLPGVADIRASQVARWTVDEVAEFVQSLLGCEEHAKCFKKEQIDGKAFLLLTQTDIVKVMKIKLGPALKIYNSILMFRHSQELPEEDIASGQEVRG

[4] = target: T1, Lethal(3)malignant brain tumor-like protein 3 (Homo sapiens); experiment: Displacement of mero76-UNC1215 from GFP-L3MBTL3 (unknown origin) expressed in HEK293 cells at 1 equivalent dose after 3 hrs by immunofluorescence assay; format: cell-based
In short: (§2)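 HEK293 cells seeded on coverslips, transfected 24 h later with GFP-L3MBTL3 (N-terminal GFP fusion of full-length protein), then after 16 h loaded with mero76 conjugate (5 μM) for 3 h. Competitor then added at 5 μM or 25 μM (1 or 5 equivalents relative to probe) for a further 3 h. Hoechst-stained; spinning-disk confocal imaging scored loss of probe foci.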

[5] = target: T1, Lethal(3)malignant brain tumor-like protein 3 (Homo sapiens); experiment: Displacement of mero76-UNC1215 from GFP-L3MBTL3 (unknown origin) expressed in HEK293 cells at 5 uM after 3 hrs by immunofluorescence assay; format: cell-based; in short: as §2
HEK-293T = experiment: Cytotoxicity against HEK293T/17 cells assessed as cell viability up to 100 uM after 24 hrs by CellTiter-Glo luminescence assay; format: cell-based; details: human
In short: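 Cell viability by CellTiter-Glo luminescence, compound tested up to 100 μM.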

[6] = target: T3, Muscarinic acetylcholine receptor M1 (Homo sapiens) (UniProt P11229); experiment: Antagonist activity at muscarinic M1 receptor (unknown origin) expressed in HEK293T cells assessed as inhibition of UNC1679 calcium mobilization at 30 uM; format: functional, cell-based; details: HEK-293T
T3 sequence (whole entry): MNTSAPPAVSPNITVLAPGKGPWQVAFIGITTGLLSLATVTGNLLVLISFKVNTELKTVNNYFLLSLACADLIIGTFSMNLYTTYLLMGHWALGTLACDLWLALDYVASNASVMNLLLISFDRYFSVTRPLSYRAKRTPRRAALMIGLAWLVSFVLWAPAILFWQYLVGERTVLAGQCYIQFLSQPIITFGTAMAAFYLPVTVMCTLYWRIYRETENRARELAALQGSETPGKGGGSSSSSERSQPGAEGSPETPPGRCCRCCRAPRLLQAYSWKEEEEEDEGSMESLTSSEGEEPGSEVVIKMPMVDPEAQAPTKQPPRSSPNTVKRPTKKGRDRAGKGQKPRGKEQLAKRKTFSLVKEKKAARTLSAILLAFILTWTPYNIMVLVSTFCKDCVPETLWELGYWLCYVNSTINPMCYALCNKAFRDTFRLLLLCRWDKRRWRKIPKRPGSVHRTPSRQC
In short: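 Test compound assayed for M1 antagonism at one concentration, 30 μM, scored as percent inhibition.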

[7] = target: T4, Lethal(3)malignant brain tumor-like protein 3 (Homo sapiens, UniProt Q96JM7); experiment: Inhibition of L3MBTL3 (unknown origin) using H4K20me2 as substrate after 30 mins by LNCE-TR-FRET assay
T4 sequence (Q96JM7 whole entry): T1 sequence (whole entry)

[8] = target: T5, Muscarinic acetylcholine receptor M1 (Homo sapiens, UniProt P11229); experiment: Antagonist activity at muscarinic M1 receptor (unknown origin) expressed in HEK293T cells assessed as inhibition of UNC1679 calcium mobilization; format: functional, cell-based, HEK-293T
T5 sequence (P11229 whole entry): T3 sequence (whole entry)

[9] = target: T4, Lethal(3)malignant brain tumor-like protein 3; experiment: Inhibition of L3MBTL3 (unknown origin) after 30 mins by AlphaScreen assay; in short: as §1

With `CCN1Cc2ccc(NC(=O)c3ccc(C(=O)N4CCC(C5CCCN5)CC4)c(Nc4ccccc4)c3)cc2C1` (stereo not given) the Activity [1] was “Active”, the IC50 [2] was 5.1 µM and the IC50 [3] was greater than 10 µM. The Activity [4] was “Active” and the Activity [5] was “Active”.
`CCN1Cc2ccc(NC(=O)c3ccc(C(=O)N4CCC(C5CCCN5)CC4)cc3)cc2C1` (stereo not given) was tested, and the Activity (HEK-293T) was “Non-toxic”, the IC50 [2] was greater than 10 µM and the IC50 [3] was greater than 10 µM. For the same molecule, the Activity [4] was “Active”, the Activity [5] was “Active” and the inhibition [6] was less than 20%.
`O=C(c1ccc(C(=O)N2CCC(N3CCCC3)CC2)c(Nc2ccccc2)c1)N1CCC(N2CCCC2)CC1` was tested, and the Activity [1] was “Active”, the Activity (HEK-293T) was “Non-toxic” and the IC50 [2] was 9 µM. The IC50 [7] was 49 nM, the IC50 [3] was greater than 10 µM and the IC50 [8] was 3.5 µM. The IC50 [9] was 64 nM and the Activity [4] was “Active”.
Molecule `O=C(c1ccc(C(=O)N2CC3CCC(C2)C3N2CCCC2)cc1)N1CCC(N2CCCC2)CC1` (stereo not given) has an IC50 [2] greater than 10 µM, an IC50 [7] of 92 nM and an IC50 [3] greater than 10 µM. It also gave an IC50 [9] of 160 nM.
Molecule `O=C(c1ccc(C(=O)N2CCC(N3CCCC3)CC2)cc1)N1CCC(N2CCCCC2)CC1` has an IC50 [2] of 10 µM, an IC50 [7] of 160 nM and an IC50 [3] greater than 10 µM. The IC50 [9] was 230 nM.
With `CN1CCCC1C1CCN(C(=O)c2ccc(C(=O)N3CCC(C4CCCN4C)CC3)cc2)CC1` (stereo not given) the IC50 [2] was greater than 10 µM, the IC50 [7] was 1900 nM and the IC50 [3] was greater than 10 µM. The IC50 [9] was 1700 nM.
`O=C(c1cccc(C(=O)N2CCC(N3CCCC3)CC2)c1)N1CCC(N2CCCC2)CC1` was tested, and the IC50 [2] was greater than 10 µM, the IC50 [7] was 290 nM and the IC50 [3] was greater than 10 µM. For the same molecule, the IC50 [9] was 360 nM.
With `O=C(c1ccc(C(=O)N2CCC(N3CCCC3)CC2)cc1)N1CCC(C2CCNCC2)CC1` the IC50 [2] was greater than 10 µM, the IC50 [7] was 800 nM and the IC50 [3] was greater than 10 µM. For the same molecule, the IC50 [9] was 740 nM.
In the case of `O=C(c1ccc(C(=O)N2CCC(N3CCCCC3)CC2)cc1)N1CCC(N2CCCCC2)CC1`, the Activity [1] is reported as “inactive”, the IC50 [2] is reported as 4.9 µM and the IC50 [7] is reported as greater than 10000 nM. The IC50 [3] was greater than 10 µM and the IC50 [9] was greater than 10000 nM.
With `O=C(c1ccc(C(=O)N2CCC(N3CCCC3)CC2)o1)N1CCC(N2CCCC2)CC1` the IC50 [2] was greater than 10 µM, the IC50 [7] was 310 nM and the IC50 [3] was greater than 10 µM. For the same molecule, the IC50 [9] was 530 nM.
Work on `O=C(c1ccccc1C(=O)N1CCC(N2CCCC2)CC1)N1CCC(N2CCCC2)CC1` yielded an IC50 [2] greater than 10 µM, an IC50 [7] of 350 nM and an IC50 [3] greater than 10 µM. It also gave an IC50 [9] of 1100 nM.
`O=C(c1ccc(C(=O)N2CCCC(N3CCCC3)CC2)cc1)N1CCCC(N2CCCC2)CC1` (stereo not given) gave an IC50 [2] greater than 10 µM, an IC50 [7] of 110 nM and an IC50 [3] greater than 10 µM. The IC50 [9] was 110 nM.
In the case of `O=C(c1ccc(C(=O)N2CCC3(CCNC3)CC2)cc1)N1CCC(N2CCCC2)CC1`, the IC50 [2] is reported as greater than 10 µM, the IC50 [7] is reported as 620 nM and the IC50 [3] is reported as greater than 10 µM. The IC50 [9] was 560 nM.
